In the library only some 4.1% were active in any assay of this set; here they are far more common.
KCNQ1 inh – inhibitors of human KCNQ1 potassium channel; AID 2642; P51787; hit rate 1.3% among 310,000; B-score at 10 µM; CHO-K1 KCNQ1, FluxOR thallium flux fluorescence; stronger effect = higher value;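 active = compounds whose thallium flux B-score, printed positive for inhibition, exceeds three library SD while starting fluorescence stays within three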;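 also: channel opened by potassium depolarization with thallium stimulus after 20 min compound exposure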
KCNQ1 pot – potentiates or activates the human KCNQ1 potassium channel; P51787; CHO-K1 KCNQ1, thallium flux FluxOR fluorescence; stronger effect = higher value; B-score at 10 µM; hit rate 0.35% among 310,000;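 active = fluorescence ratio B-score, a plate-corrected score, at least three library SD, with initial intensity B-score within 5 SD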
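Assay system: CHO-K1 cells stably expressing KCNQ1; Medium: assay buffer with matched DMSO; Also added: K+/Tl+ depolarizing stimulus; Dosing: single dose; Timing: dye 90 min, compound 20 min, room temperature; Measured by: kinetic FluxOR thallium fluorescence, 10-s 1-Hz baseline, 110-s post-stimulus read; Read-out: peak-minus-minimum fluorescence over initial fluorescence, negative-control normalized, B-scored.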
Cl transport mod – modulates chloride dependent transport by human KCC2; Q9H2X9; KCC2 cells, thallium flux FluoZin-2 fluorescence; B-score of Tl+ flux slope (higher = more flux/activation; lower = inhibition) at 10 µM; hit rate 2.2% among 190,000; AID 1456;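 active = thallium flux slope and its plate-corrected score both differing from the plate sample mean at a set confidence after two filtering rounds, in either direction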;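 also: slope of fluorescence scaled to starting intensity during 10 to 20 s after thallium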
KCNK3 inh – human KCNK3 channel inhibition, primary screen. O14649. CHO-KCNK3 thallium flux, FluxOR fluorescence; stronger effect = lower value. B-score at 10 µM. hit rate 0.84% among 340,000;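 active = B-score under library mean minus 4 SD, starting fluorescence ratio at most library mean plus 5 SD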;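 also: more negative B-score means stronger inhibition of thallium flux through KCNK3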
hERG rescue – shields human hERG channel from block by proarrhythmic agents; hit rate 0.51% among 310,000; activation (rescue from dofetilide block), less the hit threshold, % at 10 µM; CHO-hERG, FluxOR thallium flux, dofetilide IC70 present; AID 1511; Q12809;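 active = activation above the mean of controls blocked by dofetilide plus 5 SD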;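 also: thallium influx through hERG after potassium depolarization seen as dye fluorescence rise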
Target sequence (Q12809 whole entry, looked up): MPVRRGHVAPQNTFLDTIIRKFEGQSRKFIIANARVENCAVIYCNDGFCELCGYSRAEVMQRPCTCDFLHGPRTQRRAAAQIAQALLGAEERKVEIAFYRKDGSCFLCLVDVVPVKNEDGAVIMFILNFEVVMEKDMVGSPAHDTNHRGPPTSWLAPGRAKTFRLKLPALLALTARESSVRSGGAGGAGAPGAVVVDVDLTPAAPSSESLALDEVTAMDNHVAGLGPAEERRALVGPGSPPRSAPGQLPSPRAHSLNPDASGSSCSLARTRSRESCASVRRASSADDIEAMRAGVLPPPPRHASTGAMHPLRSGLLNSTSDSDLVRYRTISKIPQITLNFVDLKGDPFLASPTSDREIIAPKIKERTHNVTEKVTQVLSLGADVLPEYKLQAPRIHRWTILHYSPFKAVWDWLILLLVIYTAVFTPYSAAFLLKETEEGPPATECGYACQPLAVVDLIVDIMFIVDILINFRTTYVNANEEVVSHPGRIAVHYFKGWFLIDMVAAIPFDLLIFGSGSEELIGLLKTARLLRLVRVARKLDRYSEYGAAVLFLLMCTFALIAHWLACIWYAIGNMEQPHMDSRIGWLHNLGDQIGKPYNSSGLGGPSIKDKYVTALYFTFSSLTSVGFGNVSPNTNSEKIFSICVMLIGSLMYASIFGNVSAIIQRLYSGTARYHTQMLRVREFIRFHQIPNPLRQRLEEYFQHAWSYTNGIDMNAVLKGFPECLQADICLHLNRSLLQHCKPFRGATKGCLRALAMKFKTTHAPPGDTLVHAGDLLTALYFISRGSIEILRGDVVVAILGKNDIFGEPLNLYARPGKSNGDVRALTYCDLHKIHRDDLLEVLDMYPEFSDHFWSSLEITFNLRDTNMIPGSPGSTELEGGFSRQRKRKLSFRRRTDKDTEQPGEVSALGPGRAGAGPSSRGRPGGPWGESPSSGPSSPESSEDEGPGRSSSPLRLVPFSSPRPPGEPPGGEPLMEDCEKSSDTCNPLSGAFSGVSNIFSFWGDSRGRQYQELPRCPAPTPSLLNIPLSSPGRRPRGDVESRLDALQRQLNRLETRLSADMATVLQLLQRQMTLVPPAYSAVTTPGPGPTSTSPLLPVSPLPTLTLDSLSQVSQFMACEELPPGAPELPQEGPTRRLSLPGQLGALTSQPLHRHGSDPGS
KCNK9 inh – blocks the human KCNK9 two-pore domain potassium channel; B-score at 10 µM; hit rate 1.2% among 310,000; Q9NPC2; HEK293 KCNK9, FluxOR thallium flux fluorescence; stronger effect = lower value;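 active = ratio B-score over 3 SD below the library mean, with starting fluorescence within 5 SD of its mean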;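 also: negative B-score means less thallium flux so channel inhibition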
KCC2 secondary – KCC2 (human) modulation, secondary assay; shares compounds with Cl transport mod; HEK293-KCC2, thallium flux, FluoZin2 fluorescence; stronger effect = higher value; normalised thallium flux (F/F0 slope) at 10 µM; hit rate 15% among 3,700; AID 1713;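 active = thallium flux slope above the same plate's solvent-only control mean plus 3 SD; inconclusive = the two replicate wells disagree; inactive = no significant difference from solvent-only control wells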
KCC2 bumet counter – thallium flux persisting under bumetanide in KCC2 cells, counter-screen secondary assay | shares compounds with Cl transport mod | AID 1714 | HEK293-KCC2 + bumetanide/ouabain, thallium flux FluoZin2; stronger effect = higher value | normalized thallium flux at 10 µM | hit rate 49% among 3,700;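 active = thallium entry rate above the same plate's blocked-transporter control wells by more than 3 SD; inconclusive = the two repeat wells disagree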;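 also: raw slope of fluorescence over initial fluorescence between 10 and 20 s after thallium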
KCC2 secondary2 – KCC2 (human) modulation, second secondary assay; shares compounds with Cl transport mod; hit rate 23% among 3,700; HEK293-KCC2, thallium flux FluoZin2 fluorescence; actives lie on both sides; F/F0 rise rate, 10–20 s post-thallium; normalized thallium flux at 10 µM;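 active = thallium flux slope more than 3 SD above or below the plate's solvent-only control mean, mostly below; inconclusive = the two repeat wells disagreed; inactive = no significant shift from solvent-only controls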;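 also: raw slope with 0.1% DMSO as baseline and bumetanide as block control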
HEK counter1 – counter-screen for KCC2 modulators: effect in parental HEK293 cells. shares compounds with Cl transport mod. thallium flux FluoZin2, ouabain; baseline-ratio fluorescence slope, 10–20 s after thallium. thallium flux rate (normalised fluorescence) at 10 µM. hit rate 46% among 3,700. AID 1716;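 active = thallium flux rate significantly above the same plate's solvent-only control wells, beyond their mean plus 3 SD; inconclusive = the two replicate wells gave conflicting results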
KCC2 ouabain – confirmation of human KCC2 modulators with ouabain; shares compounds with Cl transport mod; HEK293-KCC2, thallium flux FluoZin2 fluorescence; bidirectional: low = inhibitor, high = activator; raw Tl+ flux slope (below DMSO = inhibition, above = activation) at 10 µM; hit rate 48% among 3,700;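 active = thallium flux slope beyond 3 SD from same-plate DMSO control mean in most replicates, usually higher, sometimes lower; inconclusive = repeat tests gave conflicting results; inactive = no significant difference from controls in most replicates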;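 also: slope of initial-normalized fluorescence between seconds 10 and 20 after thallium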
HEK counter2 – acts in parental HEK cells, second KCC2 counter-screen. shares compounds with Cl transport mod. HEK293 parental, thallium flux FluoZin-2 fluorescence slope. thallium flux slope at 10 µM. hit rate 33% among 3,700. AID 1718;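 active = thallium flux slope above the same plate's solvent-control mean plus 3 SD in both duplicate wells; inconclusive = duplicate wells that disagreed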;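 also: run without ouabain in cells lacking the KCC2 cotransporter; slope of fluorescence scaled to its starting value between 10 and 20 s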
* marks the source's active call; other numbers are inactive results; i = inactive; ? = inconclusive; / = no result shown.

SMILES | KCNQ1 inh | KCNQ1 pot | Cl transport mod | KCNK3 inh | hERG rescue | KCNK9 inh | KCC2 secondary | KCC2 bumet counter | KCC2 secondary2 | HEK counter1 | KCC2 ouabain | HEK counter2
CSCc1nnc(NC(=O)c2ccc(S(=O)(=O)N(CC(C)C)CC(C)C)cc2)o1 | i | i | 2.6 | / | -5 | i | / | / | / | / | / | /
C=CCN(CC=C)C(=S)NC(=O)Cc1cccc2ccccc12 | i | 10* | / | i | 10* | i | 0.043* | 0.15* | 0.061* | 0.1* | 0.13* | 0.054*
Cc1cc(=O)cc(C)n1-c1ccccc1Br | i | i | / | i | -7 | i | / | / | / | / | / | /
Oc1ccccc1/C=N/NC(=S)NC1CC2CC1C1C=CCC21 (centres undefined) | i | i | 15* | i | -11 | i | 0.01 | 0.014* | 0.032 | 0.013* | 0.032* | ?
O=C1c2ccc([N+](=O)[O-])cc2C(=O)N1CNc1ccccn1 | i | i | 1.8 | i | -5 | i | / | / | / | / | / | /
CCc1nn(C(C)C(=O)N2CCc3ccccc3C2)c(=O)c2cc3occc3n12 (centres undefined) | i | i | -5.9* | i | -10 | i | ? | 0.0041 | 0.022* | 0.0061* | 0.012* | ?
COCC(=O)Nc1cc(=O)n(C)c(=O)n1C | i | i | -1.2 | i | 0 | i | / | / | / | / | / | /
CCCCCN1C/C=C\C(c2ccc(OC)cc2)N(Cc2ccc(F)cc2)C(=O)C1 (centres undefined) | i | i | -2.5* | i | -6 | i | 0.0096 | 0.0049 | ? | 0.007 | 0.017* | 0.0099
Fc1ccccc1N1CCN(CCCc2ccccc2)CC1 | i | i | / | i | -10 | i | / | / | / | / | / | /
c1ccc(CSC2=NNC(c3ccccn3)S2)cc1 (centres undefined) | i | i | 28* | i | -6 | i | ? | 0.026* | ? | 0.015* | 0.025* | 0.018*
COc1cc(/C=C2\SC(=Nc3ccccc3)N(Cc3ccco3)C2=O)ccc1OC(C)C(=O)O (centres undefined) | i | i | -0.84 | i | -10 | i | / | / | / | / | / | /
O=C1c2ccsc2SCCN1Cc1ccccc1 | i | i | -0.91 | i | -9 | i | / | / | / | / | / | /
COc1ccc(S(=O)(=O)NCCSCc2ccco2)cc1Cl | i | i | 6.4* | i | -7 | i | 0.006 | 0.0045 | 0.03 | 0.0071 | 0.017 | 0.011
O=C(N/N=C\c1ccc(-c2ccccc2[N+](=O)[O-])o1)C1COc2cc3ccccc3cc2O1 (centres undefined) | i | i | -0.13 | i | -8 | i | / | / | / | / | / | /
O=C(Cn1c(=O)oc2ccc(Cl)cc21)NC1CCCCC1 | i | i | / | i | -6 | i | / | / | / | / | / | /
CCCN1C(=O)/C(=C/c2ccc(C)o2)NC1=S | i | i | 83* | / | 0 | i | 0.022* | 0.12* | ? | 0.05* | 0.085* | 0.018*
Cc1nnc(C)n1/N=C/c1c(O)ccc2ccccc12 | i | i | / | i | -5 | i | / | / | / | / | / | /
CCOc1ccc(NC(=O)c2ccccc2OC)cc1 | i | i | -4.7* | i | -9 | i | 0.0077 | 0.0051 | 0.03 | 0.0084 | 0.019 | 0.012
COC(=O)c1cc(OC)c(OC)cc1NC(=O)c1cc(OC)cc(OC)c1 | i | i | 5.3* | i | -13 | i | 0.0092 | 0.0052 | 0.031 | 0.0068 | 0.021 | 0.0094
CC1Cc2ccccc2N1C(=S)NC(=O)c1cccc(Br)c1 (centres undefined) | i | 92* | 63* | i | 80* | i | / | / | / | / | / | /
COc1ccc(C(=O)NN/C(C)=C/C(=O)C(F)(F)C(F)(F)C(F)(F)F)cc1 | i | i | 1.4 | i | -9 | i | / | / | / | / | / | /
O=C(N/N=C/c1ccc2c(c1)OCO2)C(O)c1ccccc1 (centres undefined) | i | i | 4.7* | i | -5 | i | 0.0079 | 0.0068 | 0.03 | 0.0066 | 0.02 | 0.0099
Cc1ccc(-c2ccnc(=S)[nH]2)cc1 | i | i | / | i | -2 | i | 0.023* | 0.032* | 0.041* | 0.033* | 0.034* | 0.035*
COc1ccc(C2C(Oc3ccccc3)C(=O)N2c2cc(C)ccc2C)cc1OC (centres undefined) | i | i | -0.023 | i | -12 | i | / | / | / | / | / | /
O=C(Cn1cnc2c(nnn2Cc2ccccc2F)c1=O)OCc1ccccc1 | i | i | -7.4* | i | -10 | i | 0.0082 | 0.0063 | 0.033 | 0.0044 | 0.015* | 0.012
SMILES | KCNQ1 inh | KCNQ1 pot | Cl transport mod | KCNK3 inh | hERG rescue | KCNK9 inh | KCC2 secondary | KCC2 bumet counter | KCC2 secondary2 | HEK counter1 | KCC2 ouabain | HEK counter2
Cc1cccc(C)c1Nc1nnc(SCC(=O)Nc2ncc(C(F)(F)F)cc2Cl)s1 | i | i | -6.5* | i | -10 | i | 0.0057* | 0.0069 | 0.025* | ? | 0.014* | 0.0093
COc1ccccc1N1CCN(C2CCCN(Cc3cccc(O)c3)C2)CC1 (centres undefined) | i | i | / | i | -7 | i | / | / | / | / | / | /
Cc1ccc(OCC(=O)O)c(O)c1 | / | / | / | i | / | / | / | / | / | / | / | /
CN(CC(=O)Nc1ccc(F)cc1)C(=O)Cn1cnc2ccc(Cl)cc2c1=O | / | / | / | i | / | / | / | / | / | / | / | /
O=C(CCCNC(=O)c1ccc(Cl)cc1)OCc1cccc(Br)c1 | i | i | / | i | -16 | i | / | / | / | / | / | /
Cc1cc(C(=O)Cn2cnc3ccccc3c2=O)c(C)n1C1CC1 | i | i | / | i | -7 | i | / | / | / | / | / | /
